Results as given in article PMC7669743 (Inorganic chemistry, 2020).
Like-named read-outs stand apart in the source and are kept apart here. Marks after values point to notes of the source that are not given here. Values belong to the compound of their own block, whether it stands above or below them.

Assays:
[1] = test system: SK-MEL-28 malignant melanoma cells; test: Dark cytotoxicity and photocytotoxicity in normoxia; format: cell-based, human
[2] = cited from earlier work
[3] = cited from earlier work; remark: listed apart in the source
[4] = test system: SK-MEL-28 cells; test: Dark cytotoxicity and photocytotoxicity in hypoxia; format: cell-based, human; details: for EC50: read-out: dark EC50 in hypoxia, hypoxia 1% O2, dark
Outline: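 SK-MEL-28 melanoma cells, 10,000 per well, pre-incubated 2–3 h at 1% O2 (5% CO2, 37 °C). Dosed 1 nM–300 μM, held 21–26 h at 1% O2, then film-sealed and given dark or light treatment. Cells returned to normoxia for 2 days, then resazurin (~60 μM final) for 4 h. EC50 came from zero-bottom log-logistic fits, PI as dark/light EC50.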

[5] = Lipophilicity; format: physicochemical; details: pH 7.4, phosphate buffer / 1-octanol, chloride salts
Outline: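 Modified shake-flask method. 10 mM saline-free phosphate buffer (pH 7.4) and 1-octanol were mutually pre-saturated at 1:4 by shaking at 230 rpm for 24 h (~20 °C). Chloride salts at 50 μM in saturated octanol plus saturated buffer (1:1) were shaken 200 times and centrifuged (~10,000 × g, 2 min). Each phase was read by absorbance at its longest-wavelength maximum (400–600 nm) against a standard curve. Log D is the log of the octanol/buffer concentration ratio.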

[6] = Solubility in high ionic strength aqueous media; format: physicochemical; details: for solubility in aqueous media relative to the dmb analogs: high ionic strength aqueous media, in words; for solubility in high ionic strength aqueous media: fully soluble
[7] = test system: amelanotic SK-MEL-28 human cells; test: Fluence dependence of photocytotoxicity in normoxia; format: cell-based
[8] = Singlet oxygen sensitization quantum yield; format: physicochemical; details: acetonitrile
Outline: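 PF6- salts were used at 5–20 μM in acetonitrile distilled over calcium hydride, air-saturated. The 1O2 phosphorescence band (~1276 nm) was integrated using NIR PMT detection. Quantum yield was calculated by relative actinometry against [Ru(bpy)3]2+ (Φ = 0.56, aerated MeCN), using emission integrals and absorbance at the excitation wavelength. The refractive-index ratio was 1 because both solutions were in acetonitrile.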

[9] = test system: female C57BL/6J mice; test: Maximum tolerated dose; details: intraperitoneal, doses 25–200 mg kg^−1, 2-week observation
[10] = read-out: dark EC50, dark (sham) treatment, SK-MEL-28
[11] = read-out: light EC50, visible light, visible 400–700 nm, 100 J cm^−2, ~20 mW cm^−2

Compound: [Os+2].c1ccc(-c2ccccn2)nc1.c1ccc(-c2ccccn2)nc1.c1ccc(-c2ccccn2)nc1 [[Os(bpy)3]^2+, [Os(bpy)3]Cl2, reference compound]
EC50 [1, 10]: > 100 µM | singlet oxygen quantum yield ΦΔ ([2]; acetonitrile, room temperature, excitation 479 nm, literature value ref 83): 0.22 (479)^a

Compound: Cc1cccc(-c2cccc(C)n2)n1.Cc1cccc(-c2cccc(C)n2)n1.[Cl-].[Cl-].[Ru+2].c1ccc2c(-c3nc4c5cccnc5c5ncccc5c4[nH]3)cccc2c1 [[Ru(6,6′-dmb)2(1-NIP)]Cl2]
PI (PIvis) in hypoxia ([3]; 1% O2, visible light): 15

Compound: [Ru+2].c1ccc(-c2ccccn2)nc1.c1ccc(-c2ccccn2)nc1.c1ccc(-c2ccccn2)nc1 [[Ru(bpy)3]^2+]
singlet oxygen quantum yield ΦΔ of the standard ([2]; aerated MeCN): 0.56

Compound: [Os(bpy)2(IP-2T)]Cl2 [1–2T]
EC50 [1, 10]: 42.2 µM | EC50 [4]: 76.9 µM

log Do/w [5]: amphiphilic | solubility in aqueous media relative to the dmb analogs [6]: less soluble
Compound: [Os(bpy)2(IP-3T)]Cl2 [1–3T]
EC50 [1, 10]: 45.8 µM | EC50 [4]: 71.9 µM

Compound: [Os(bpy)2(IP-4T)]Cl2 [1–4T]
phototherapeutic index PIgreen ([1]; green 523 nm, ratio of dark to light EC50): 6700 | EC50 [1, 10]: 71.9 µM | EC50 ([1]; read-out: light EC50, green light, green 523 nm, 100 J cm^−2): ~0.01 µM | EC50 ([1]; read-out: light EC50, red light, red 633 nm, 100 J cm^−2): ~0.01 µM | EC50 [1, 11]: 0.00131 µM | phototherapeutic index PIvis ([1]; visible light, ratio of dark to light EC50): 55,000 | phototherapeutic index (PI) in hypoxia ([4]; hypoxia 1% O2, across the three light conditions): ~70 | EC50 [4]: 55.3 µM | fold improvement over 2–4T ([7]; PDT dose product EC50, normoxia): ≥ 5 fold | photocytotoxic activity at the lowest tested fluence ([7]; normoxia, 10 J cm^−2, both wavelengths (523 and 633 nm)): Submicromolar | solubility in aqueous media relative to the dmb analogs [6]: less soluble | singlet oxygen quantum yield ΦΔ [8]: 70% | maximum tolerated dose (MTD) [9]: ≥ 200 mg/kg

solubility in high ionic strength aqueous media [6]: ≥ 1200 µM
Compound: [Os(dmb)2(IP-3T)]Cl2 [2–3T]

Compound: [Os(dmb)2(IP-4T)]Cl2 [2–4T]
EC50 [1, 11]: 0.071 µM | PIgreen in hypoxia ([4]; hypoxia 1% O2, green light): 15 | solubility in high ionic strength aqueous media [6]: ≥ 1200 µM | singlet oxygen quantum yield ΦΔ [8]: 56% | maximum tolerated dose (MTD) [9]: ≥ 200 mg/kg

Compound: [Os(dmb)3](Cl)2 [[Os(dmb)3]^2+, reference compound]
EC50 [1, 10]: > 100 µM

Compound: [Os(phen)2(IP-4T)]Cl2
PIvis in hypoxia ([3]; hypoxia, visible light): 90
